Assay results reported in PMC5557401 (Drug Design, Development and Therapy, 2017).

Tests used:
[1] = test system: A-549 cells; assay: Cell cycle effects and total cell number; assay type: cell-based, human; settings: A-549, 24 and 48 h of incubation
How it was run: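 A-549 lung adenocarcinoma cells were exposed to a concentration range from under 100 nM to 50 μM for 24 and 48 h. Cells were immunofluorescently imaged for phosphorylated Rb and total DNA content per cell to assign cell-cycle phase and total cell number. IC50 was derived for the reduction in total cell number.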

[2] = In vitro metabolism with rat liver microsomes, LC-MS; assay type: in vitro ADME; settings: incubation with rat liver microsomes, phase I

Which results are given for `COc1ccc(-c2nc(NN=C3C(=O)Nc4ccc(Br)cc43)c3ccccc3n2)cc1OC` [Compound 7d, 5-Bromo-3-(2-(2-(3,4-dimethoxyphenyl)quinazolin-4-yl) hydrazono)indolin-2-one]?
Cell cycle effects [1]: no effects on the tested parameters; Metabolic reaction (in vitro RLMs metabolites) [2]: demethylation

For `CCN(CC)CCNC(=O)c1c(C)[nH]c(/C=C2\C(=O)Nc3ccc(F)cc32)c1C` [Sunitinib, reference compound], which Cell cycle effects [1] is on record?
The Cell cycle effects was “reduction in the percentage of cells in G1, with corresponding increases in S or G2/M phases”.
